The values that follow come from paper PMC4066744 (Nucleic Acids Research, 2014).

Experiment [1] deals with KIX domain of CBP/p300 (mouse CBP 586–672) (Mus musculus, UniProt P45481). It is filed as binding. The settings on record: for decrease in affinity for the KIX domain relative to native E2A AD2–1: mutant peptide versus wild-type E2A AD2–1, fluorescence anisotropy titration. Put shortly: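 Mouse CBP KIX (586–672), E. coli BL21(DE3)-expressed, purified, with final size exclusion in 20 mM MES pH 6.0, 1 mM β-mercaptoethanol (same buffer for titration). KIX spiked with 100 nM FITC-peptide titrated into that peptide. Ex 492/em 523 nm; three readings per injection averaged. Kd from quadratic one-site fit plus linear non-specific term. Mutant-peptide series run in triplicate; mean ± standard error.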
(Fluorescence polarisation rises when a labelled molecule tumbles more slowly, as on binding a larger partner.)

Experiment [2] deals with KIX^ΔPCETsite (Phe612Ala/Asp622Ala/Arg624Ala/Lys667Glu quadruple KIX mutant) (Mus musculus, UniProt P45481, D622A/F612A/K667E/R624A). It is filed as binding. The settings on record: 250 μM versus 17 μM.
In experiment [3] the target is KIX domain from mouse CBP 586-672 (mouse) (UniProt P45481). Put plainly: fluorescence polarisation.
For experiment [4], the target named is KIX domain from mouse CBP 586-672 (mouse, UniProt P45481 586-672). Put plainly: NMR titration.
KIX domain from mouse CBP 586-672, sequence (P45481 586-672): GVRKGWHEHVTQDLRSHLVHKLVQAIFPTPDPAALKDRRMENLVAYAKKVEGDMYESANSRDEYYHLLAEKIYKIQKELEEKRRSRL

KIX domain from mouse CBP 586-672 (mouse), sequence (P45481 586-672): as above
KIX domain of CBP/p300 (mouse CBP 586–672), sequence (P45481 586-672): as above
KIX^ΔPCETsite (Phe612Ala/Asp622Ala/Arg624Ala/Lys667Glu quadruple KIX mutant), sequence (P45481 586-672 F612A/D622A/R624A/K667E): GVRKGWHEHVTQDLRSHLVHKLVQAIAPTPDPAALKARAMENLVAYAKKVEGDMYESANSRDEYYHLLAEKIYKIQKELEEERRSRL

As for “Ac-EDHADEAIHVLRSH-NH2 (N-terminus and C-terminus assumed) [E2A AD2–1 Leu397Ala]”, the “decrease in affinity for the KIX domain relative to native E2A AD2–1” value in experiment [1] was found to be 6 fold. Same read-out and setting: to “Ac-EDHLDEAIHVARSH-NH2 (N-terminus and C-terminus assumed) [E2A AD2–1 Leu404Ala]” belongs “approximately 5 fold”. As for Ac-EDHLDEAIHVLRSH-NH2 [E2A AD2–1], the “decrease in affinity of KIX^ΔPCETsite mutant relative to native KIX” value in experiment [2] stood at 15 fold. Turning to “Ac-EDHLDEAIHVLRSHAVGTAGDMHTLLP-NH2 [E2A AD2–1/2]”, the Kd (commonly the constant that tells how readily two partners part at equilibrium) in experiment [1] came out at 21 ± 3 µM. In experiment [1], “Ac-EDHLDEAIHVLRSHY-NH2 [E2A AD2–1 (C-terminal tyrosine)]” displayed an equilibrium dissociation constant (Kd) of 21 ± 5 µM. Consider “E2A AD2-1 Ala400Leu FITC-labelled synthetic mutant peptide (from UniProt P15923 394-407)”, for which the Kd in experiment [3] amounted to 7.2 µM. Molecule “E2A AD2-1 His402Ala FITC-labelled synthetic mutant peptide (from UniProt P15923 394-407)” yielded a Kd in experiment [3] of 13.5 µM. Consider “E2A AD2-1 Ile401Ala FITC-labelled synthetic mutant peptide (from UniProt P15923 394-407)”, for which the dissociation constant Kd in experiment [3] was determined as 106 µM.

On to “E2A AD2-1 Leu397Ala FITC-labelled synthetic mutant peptide (from UniProt P15923 394-407)”, for which the Kd in experiment [3] amounted to 102 µM. As for “E2A AD2-1 Leu404Ala FITC-labelled synthetic mutant peptide (from UniProt P15923 394-407)”, the dissociation constant (Kd) in experiment [3] was 86 µM. EDHLDEAIHVLRSHAVGTAGDMHTLLP [Unfused recombinant E2A AD2-1/2 (E2A residues 394-420)]: the binding result in experiment [4] is given as “binds”.
